Data on 18 molecules can be found in ChEMBL document CHEMBL1132970, “Synthesis of N-substituted 4-(4-hydroxyphenyl)piperidines, 4-(4-hydroxybenzyl)piperidines, and (+/-)-3-(4-hydroxyphenyl)pyrrolidines: selective antagonists at the 1A/2B NMDA receptor subtype” (J Med Chem, 2000).

Assay [1] has as its target Glutamate NMDA receptor; Grin1/Grin2c (Rattus norvegicus, UniProt P35439+Q00961). As to the kind of experiment: Inhibitory activity against Xenopus oocytes expressing rat N-Methyl-D-aspartate (NR1A/2C) Receptor subtype. The class given is cell-based, Oocyte. The method, boiled down: (§1)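 Electrophysiology on oocytes expressing each NMDA subunit combination. IC50 from curve fitting of concentration-inhibition data pooled from 1-7 separate experiments.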

For assay [2], the target named is Glutamate NMDA receptor; Grin1/Grin2a (Rattus norvegicus, UniProt P35439+Q00959). As to the kind of experiment: Inhibitory activity against Xenopus oocytes expressing rat N-Methyl-D-aspartate (NR1A/2A) Receptor subtype. The class given is cell-based, Oocyte. The method, boiled down:
as §1

For assay [3], the target named is Glutamate NMDA receptor; Grin1/Grin2b (Rattus norvegicus, UniProt P35439+Q00960). As to the kind of experiment: Inhibitory activity against Xenopus oocytes expressing rat N-Methyl-D-aspartate (NR1A/2B) Receptor subtype. Type of assay: cell-based, Oocyte. Summed up: as §1
Chain of Glutamate NMDA receptor; Grin1/Grin2b (Q00960 whole entry, other chains not shown): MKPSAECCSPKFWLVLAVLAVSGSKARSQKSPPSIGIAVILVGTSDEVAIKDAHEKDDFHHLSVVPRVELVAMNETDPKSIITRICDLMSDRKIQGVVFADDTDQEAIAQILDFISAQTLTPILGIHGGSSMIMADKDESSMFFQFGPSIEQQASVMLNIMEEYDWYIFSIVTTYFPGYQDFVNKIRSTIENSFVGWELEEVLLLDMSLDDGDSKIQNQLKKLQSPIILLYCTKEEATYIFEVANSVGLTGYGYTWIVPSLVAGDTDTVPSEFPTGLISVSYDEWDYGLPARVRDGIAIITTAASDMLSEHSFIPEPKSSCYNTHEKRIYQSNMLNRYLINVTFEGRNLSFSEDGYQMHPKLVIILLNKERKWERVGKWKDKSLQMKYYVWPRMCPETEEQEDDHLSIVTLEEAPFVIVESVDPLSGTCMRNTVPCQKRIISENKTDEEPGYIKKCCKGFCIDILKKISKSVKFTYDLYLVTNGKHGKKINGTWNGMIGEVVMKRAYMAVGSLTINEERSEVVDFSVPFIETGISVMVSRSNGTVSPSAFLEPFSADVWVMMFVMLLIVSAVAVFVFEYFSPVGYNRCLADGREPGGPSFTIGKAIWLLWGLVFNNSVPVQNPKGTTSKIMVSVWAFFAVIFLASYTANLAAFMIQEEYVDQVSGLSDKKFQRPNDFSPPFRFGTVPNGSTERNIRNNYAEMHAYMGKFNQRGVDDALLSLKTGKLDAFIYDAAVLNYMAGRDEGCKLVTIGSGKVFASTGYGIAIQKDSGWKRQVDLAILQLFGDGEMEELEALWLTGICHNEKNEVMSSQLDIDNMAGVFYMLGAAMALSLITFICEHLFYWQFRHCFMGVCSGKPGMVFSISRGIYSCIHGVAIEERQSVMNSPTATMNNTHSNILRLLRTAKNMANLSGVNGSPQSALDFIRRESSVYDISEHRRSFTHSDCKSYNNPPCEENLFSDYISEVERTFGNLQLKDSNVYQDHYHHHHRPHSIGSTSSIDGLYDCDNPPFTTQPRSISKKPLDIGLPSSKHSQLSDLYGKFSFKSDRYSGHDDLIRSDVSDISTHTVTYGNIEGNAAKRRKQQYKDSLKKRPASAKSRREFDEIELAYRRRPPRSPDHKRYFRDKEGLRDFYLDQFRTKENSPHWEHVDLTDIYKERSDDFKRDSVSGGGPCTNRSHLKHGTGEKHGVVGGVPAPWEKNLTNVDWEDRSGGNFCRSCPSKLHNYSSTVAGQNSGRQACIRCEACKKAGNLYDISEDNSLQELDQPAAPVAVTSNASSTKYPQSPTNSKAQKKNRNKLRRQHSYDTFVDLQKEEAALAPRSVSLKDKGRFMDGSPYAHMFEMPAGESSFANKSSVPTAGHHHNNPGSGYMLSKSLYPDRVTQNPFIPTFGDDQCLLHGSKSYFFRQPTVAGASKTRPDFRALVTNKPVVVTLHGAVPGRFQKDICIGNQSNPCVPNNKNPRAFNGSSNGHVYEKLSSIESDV
Assay [4] deals with T1, Adrenergic receptor alpha-1 (Rattus norvegicus, UniProt P15823+P23944+P43140).
T1 sequence (P15823 whole entry): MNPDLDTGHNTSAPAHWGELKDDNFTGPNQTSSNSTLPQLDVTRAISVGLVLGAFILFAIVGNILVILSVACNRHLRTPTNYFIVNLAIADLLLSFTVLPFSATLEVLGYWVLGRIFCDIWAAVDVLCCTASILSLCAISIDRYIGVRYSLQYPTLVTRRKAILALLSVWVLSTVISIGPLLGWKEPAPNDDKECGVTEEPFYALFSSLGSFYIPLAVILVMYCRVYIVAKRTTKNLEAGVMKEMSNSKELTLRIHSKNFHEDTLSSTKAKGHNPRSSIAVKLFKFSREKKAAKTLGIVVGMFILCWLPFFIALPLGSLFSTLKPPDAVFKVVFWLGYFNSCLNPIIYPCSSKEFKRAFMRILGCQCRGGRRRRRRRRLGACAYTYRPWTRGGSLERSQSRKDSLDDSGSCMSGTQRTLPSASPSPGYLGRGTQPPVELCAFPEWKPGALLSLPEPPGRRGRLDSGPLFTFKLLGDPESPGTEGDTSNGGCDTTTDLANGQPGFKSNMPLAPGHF
T1 sequence (P23944 whole entry): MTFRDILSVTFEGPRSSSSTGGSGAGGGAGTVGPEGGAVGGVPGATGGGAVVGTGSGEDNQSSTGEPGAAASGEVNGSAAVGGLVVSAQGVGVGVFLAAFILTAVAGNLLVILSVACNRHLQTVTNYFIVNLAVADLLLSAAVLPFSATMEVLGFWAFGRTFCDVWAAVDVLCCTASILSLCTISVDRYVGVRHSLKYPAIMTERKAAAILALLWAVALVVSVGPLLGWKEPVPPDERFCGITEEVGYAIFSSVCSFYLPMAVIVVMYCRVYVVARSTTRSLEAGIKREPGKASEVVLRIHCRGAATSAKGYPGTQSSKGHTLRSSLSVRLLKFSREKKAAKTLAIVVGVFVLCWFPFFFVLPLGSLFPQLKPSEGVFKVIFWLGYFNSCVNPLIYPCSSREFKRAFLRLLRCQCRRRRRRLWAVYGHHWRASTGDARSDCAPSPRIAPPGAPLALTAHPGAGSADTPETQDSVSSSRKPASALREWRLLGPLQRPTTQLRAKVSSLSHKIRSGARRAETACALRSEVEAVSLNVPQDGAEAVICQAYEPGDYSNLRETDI
T1 sequence (P43140 whole entry): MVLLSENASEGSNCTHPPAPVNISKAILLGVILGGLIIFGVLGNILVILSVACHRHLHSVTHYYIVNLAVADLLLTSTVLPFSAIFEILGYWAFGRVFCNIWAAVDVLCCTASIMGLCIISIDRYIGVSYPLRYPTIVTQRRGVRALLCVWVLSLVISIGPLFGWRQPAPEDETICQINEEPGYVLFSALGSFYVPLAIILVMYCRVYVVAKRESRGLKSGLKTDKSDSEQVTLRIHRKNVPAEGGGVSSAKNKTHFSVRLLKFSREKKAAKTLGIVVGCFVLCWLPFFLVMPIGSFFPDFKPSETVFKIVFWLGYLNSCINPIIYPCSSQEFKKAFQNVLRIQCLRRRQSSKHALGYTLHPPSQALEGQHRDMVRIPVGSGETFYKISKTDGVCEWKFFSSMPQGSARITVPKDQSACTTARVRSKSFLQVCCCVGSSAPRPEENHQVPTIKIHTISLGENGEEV
The experiment in a line: Inhibition of [3H]prazosin binding at alpha-1 adrenergic receptor in rat brain cortical membranes. Type of assay: cell membranes, Membrane. Summed up:
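Membranes from Sprague-Dawley rat cortex, sucrose/Tris homogenate washed three times. Assayed in 140 mM NaCl/5 mM MgCl2/50 mM Tris-HCl pH 7.4. 200 µg protein incubated with 0.8 nM [3H]prazosin; 10 µM phentolamine defined nonspecific binding. Nine concentrations in duplicate; IC50 from sigmoidal fit.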

Assay [5] addresses D(2) dopamine receptor (Rattus norvegicus, UniProt P61169). The experiment in a line: Inhibition of [3H]-raclopride binding at Dopamine receptor D2 in rat brain membranes. The class given is cell membranes. Summed up:
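Rat striatal membranes, washed in 50 mM Tris-HCl pH 7.4, assayed in 120 mM NaCl/5 mM KCl/50 mM Tris-HCl pH 7.4. 200 µg membrane protein with 3 nM [3H]raclopride; nonspecific binding with 300 µM sulpiride. Nine concentrations in duplicate; IC50 by sigmoidal curve fit.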

The species entered for assay [6] is Mus musculus. The experiment in a line: Effective dose for protection against MES seizures in mice. Type of assay: functional. Summed up: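 Male Swiss Webster mice (23-27 g, food and water ad libitum), compound given iv as 5 mg/mL solution in 0.2 M Tris. Seizure protection tested 2 min after dosing; corneal electroshock, rectangular pulses 50 mA, 60-75 Hz, 0.8 ms width, 0.2 s train. Seizure scored as tonic hind-limb extension. ED50 with 95% confidence limits; at least 24 animals per compound.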

pIC50: −log10 of the molar value.

Chain of D(2) dopamine receptor (P61169 whole entry): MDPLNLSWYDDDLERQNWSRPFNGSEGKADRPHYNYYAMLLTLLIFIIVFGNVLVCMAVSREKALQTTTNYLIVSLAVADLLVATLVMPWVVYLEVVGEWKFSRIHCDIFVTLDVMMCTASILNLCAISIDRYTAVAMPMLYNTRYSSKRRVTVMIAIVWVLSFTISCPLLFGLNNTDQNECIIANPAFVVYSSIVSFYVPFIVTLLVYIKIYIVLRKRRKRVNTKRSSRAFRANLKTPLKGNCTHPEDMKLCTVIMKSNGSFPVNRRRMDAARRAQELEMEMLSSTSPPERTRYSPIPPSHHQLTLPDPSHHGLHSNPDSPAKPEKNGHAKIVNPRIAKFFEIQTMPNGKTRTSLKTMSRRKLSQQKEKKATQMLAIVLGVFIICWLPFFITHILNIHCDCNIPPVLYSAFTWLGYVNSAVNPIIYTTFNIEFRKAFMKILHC
Chain of Glutamate NMDA receptor; Grin1/Grin2a (Q00959 whole entry, other chains not shown): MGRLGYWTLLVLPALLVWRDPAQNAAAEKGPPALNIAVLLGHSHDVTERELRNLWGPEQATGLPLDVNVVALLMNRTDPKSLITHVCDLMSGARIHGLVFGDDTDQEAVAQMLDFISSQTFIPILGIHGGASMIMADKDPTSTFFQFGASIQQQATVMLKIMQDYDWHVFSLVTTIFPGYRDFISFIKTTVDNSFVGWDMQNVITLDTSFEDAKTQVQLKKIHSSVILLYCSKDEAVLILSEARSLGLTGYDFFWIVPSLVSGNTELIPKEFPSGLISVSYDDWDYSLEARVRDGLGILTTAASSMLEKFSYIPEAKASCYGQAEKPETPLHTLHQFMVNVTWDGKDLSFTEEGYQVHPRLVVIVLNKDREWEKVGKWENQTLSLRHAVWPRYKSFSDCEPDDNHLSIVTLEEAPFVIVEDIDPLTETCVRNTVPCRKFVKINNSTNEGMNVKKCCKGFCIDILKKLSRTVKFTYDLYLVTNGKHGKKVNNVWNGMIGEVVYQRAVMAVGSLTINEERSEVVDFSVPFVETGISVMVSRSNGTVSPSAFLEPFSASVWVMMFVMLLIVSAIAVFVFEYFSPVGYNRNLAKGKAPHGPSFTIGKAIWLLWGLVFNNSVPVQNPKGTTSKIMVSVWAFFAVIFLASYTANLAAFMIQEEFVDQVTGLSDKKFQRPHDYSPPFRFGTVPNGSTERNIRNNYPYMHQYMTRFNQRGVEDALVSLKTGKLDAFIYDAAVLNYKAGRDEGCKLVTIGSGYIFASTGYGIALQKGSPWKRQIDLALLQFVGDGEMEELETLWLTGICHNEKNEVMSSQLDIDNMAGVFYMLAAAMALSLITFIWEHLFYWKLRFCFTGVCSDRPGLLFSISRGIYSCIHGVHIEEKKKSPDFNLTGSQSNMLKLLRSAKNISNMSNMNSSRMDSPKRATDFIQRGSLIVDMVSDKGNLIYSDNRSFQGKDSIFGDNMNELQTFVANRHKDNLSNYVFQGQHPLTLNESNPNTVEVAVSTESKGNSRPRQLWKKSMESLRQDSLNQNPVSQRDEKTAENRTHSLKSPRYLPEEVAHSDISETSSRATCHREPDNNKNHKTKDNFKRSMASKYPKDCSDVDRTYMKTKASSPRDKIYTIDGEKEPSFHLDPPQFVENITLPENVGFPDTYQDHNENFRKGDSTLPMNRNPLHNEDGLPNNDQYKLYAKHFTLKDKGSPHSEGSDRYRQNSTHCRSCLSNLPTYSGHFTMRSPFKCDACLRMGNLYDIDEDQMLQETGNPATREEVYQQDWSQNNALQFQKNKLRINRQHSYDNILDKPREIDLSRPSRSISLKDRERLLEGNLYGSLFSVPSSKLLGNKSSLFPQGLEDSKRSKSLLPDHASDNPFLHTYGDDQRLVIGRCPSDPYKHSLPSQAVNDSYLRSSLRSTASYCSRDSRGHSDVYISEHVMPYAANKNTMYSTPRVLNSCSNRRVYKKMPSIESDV
Chain of Glutamate NMDA receptor; Grin1/Grin2c (Q00961 whole entry, other chains not shown): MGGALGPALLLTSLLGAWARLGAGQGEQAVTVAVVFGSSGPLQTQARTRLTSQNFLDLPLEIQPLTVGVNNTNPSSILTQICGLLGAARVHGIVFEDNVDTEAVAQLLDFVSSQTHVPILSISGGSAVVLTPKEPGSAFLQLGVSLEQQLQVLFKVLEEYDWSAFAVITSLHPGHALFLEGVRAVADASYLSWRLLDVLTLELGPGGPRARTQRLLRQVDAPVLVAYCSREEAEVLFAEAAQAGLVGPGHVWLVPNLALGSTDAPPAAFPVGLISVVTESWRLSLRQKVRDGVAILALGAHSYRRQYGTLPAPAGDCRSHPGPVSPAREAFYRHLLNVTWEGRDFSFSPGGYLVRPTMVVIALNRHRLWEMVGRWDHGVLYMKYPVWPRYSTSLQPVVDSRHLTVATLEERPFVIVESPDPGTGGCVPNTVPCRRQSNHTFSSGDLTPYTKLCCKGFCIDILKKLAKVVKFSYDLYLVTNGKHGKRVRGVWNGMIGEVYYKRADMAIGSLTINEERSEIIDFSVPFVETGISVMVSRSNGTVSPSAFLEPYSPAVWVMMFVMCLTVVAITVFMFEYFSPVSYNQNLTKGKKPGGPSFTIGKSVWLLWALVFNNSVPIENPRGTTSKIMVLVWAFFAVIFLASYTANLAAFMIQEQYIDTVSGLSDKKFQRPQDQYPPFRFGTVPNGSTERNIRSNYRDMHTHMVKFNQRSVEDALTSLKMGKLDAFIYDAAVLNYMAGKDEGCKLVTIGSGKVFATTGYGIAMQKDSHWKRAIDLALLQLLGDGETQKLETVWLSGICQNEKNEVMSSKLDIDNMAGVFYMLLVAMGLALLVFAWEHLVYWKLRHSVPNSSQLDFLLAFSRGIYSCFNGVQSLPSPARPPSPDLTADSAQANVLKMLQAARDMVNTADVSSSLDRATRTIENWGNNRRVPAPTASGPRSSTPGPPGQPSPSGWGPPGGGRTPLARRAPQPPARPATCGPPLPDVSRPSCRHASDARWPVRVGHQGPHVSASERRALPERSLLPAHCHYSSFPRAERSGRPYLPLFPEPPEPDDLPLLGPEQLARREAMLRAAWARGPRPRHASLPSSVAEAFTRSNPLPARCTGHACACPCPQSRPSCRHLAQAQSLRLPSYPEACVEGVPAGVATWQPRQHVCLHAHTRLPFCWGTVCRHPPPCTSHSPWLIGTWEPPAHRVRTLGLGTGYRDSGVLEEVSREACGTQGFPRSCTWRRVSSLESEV

Broadly, the pIC50 is the negative decadic logarithm of the IC50, by convention in mol/L. A low value points to a large IC50. For the molecule `Oc1ccc(C2CCN(CCOCc3ccccc3)CC2)cc1`, the pIC50 in assay [1] was under 4.00; in assay [2], 4.23; in assay [3], 7.72.

Take `CCCCN1CCC(c2ccc(O)cc2)CC1`: the figures for the pIC50 in assay [1], in assay [2] and in assay [3] were under 4.00, under 4.00 and 4.21, respectively.

As to `Oc1ccc(CC2CCN(CCCCc3ccccc3)CC2)cc1`, the figures for the pIC50 in assay [1], in assay [2] and in assay [3] were under 4.00, under 4.00 and 7.15, respectively.

The term IC50 denotes the concentration at which inhibition is half-maximal. A word on the ED50: it is the dose that gives a 50% effect, or the effect in half of the subjects. In the case of `Br.Oc1ccc(C2CCN(CCCCc3ccccc3)CC2)cc1`, the IC50 in assay [4] came out at 0.54 µM. The pIC50 is 5.92 in assay [5], under 4.00 in assay [1], under 4.00 in assay [2] and 7.66 in assay [3]. In addition, the ED50 in assay [6] is 0.23 mg/kg.

For `COc1ccc(C2CCN(CCCCc3ccccc3)CC2)cc1.Cl`, the half-maximal inhibitory concentration (IC50) in assay [4] worked out at 1.7 µM. The pIC50 is 6.39 in assay [5], under 4.00 in assay [1], under 4.00 in assay [2] and under 4.00 in assay [3]. The molecule further registered an ED50 in assay [6] of 0.56 mg/kg.

For the molecule `Oc1ccc(C2CCN(CCCCCc3ccccc3)CC2)cc1`, the negative logarithm of the IC50 (pIC50) in assay [1] was under 4.00; in assay [2], under 4.00; in assay [3] it was 7.12.

With `Oc1ccc(C2=CCN(CCCCc3ccccc3)CC2)cc1`, the pIC50 in assay [1] was under 4.00; in assay [2], under 4.00; in assay [3], 7.96.

Turning to `Oc1ccc(C2CCN(CCCc3ccccc3)CC2)cc1`, the results for the pIC50 in assay [1], in assay [2] and in assay [3] were under 4.00, 4.29 and 7.13, respectively.

Consider `Oc1ccc(CCCCN2CCC(c3ccccc3)CC2)cc1`, for which the negative-log IC50 (pIC50) is under 4.00 in assay [1], 4.37 in assay [2] and 6.64 in assay [3].

With `Oc1ccc(C2(O)CCN(CCCCc3ccccc3)CC2)cc1`, the 50% inhibitory concentration (IC50) in assay [4] stood at 2.2 µM. Also, the pIC50 was 4.66 in assay [5], under 4.00 in assay [1], 4.21 in assay [2] and 7.92 in assay [3]. The median effective dose (ED50) in assay [6] was determined as 2.3 mg/kg.

Consider `Oc1ccc(CC2CCN(CCCc3ccccc3)CC2)cc1`, for which the values for the negative logarithm of the IC50 (pIC50) in assay [1], in assay [2] and in assay [3] were under 4.00, under 4.00 and 7.23, respectively.

As for `Oc1ccc(C2CCN(CCCCCc3ccccc3)C2)cc1` (stereo not drawn), the negative logarithm of the IC50 (pIC50) in assay [1] was under 4.00; in assay [2] it was 4.39; in assay [3], 7.77.

For the molecule `Oc1ccc(C2CCN(CCCCc3ccccc3)C2)cc1` (stereo not drawn), the pIC50 in assay [1] is under 4.00; in assay [2] it was 4.28; in assay [3], 6.89.

Molecule `Oc1ccc(C2CCN(CC(O)CCc3ccccc3)CC2)cc1` (stereo not drawn) had a half-inhibitory concentration (IC50) in assay [4] of 1.4 µM. Besides, the pIC50 is 5.23 in assay [5], under 4.00 in assay [1], under 4.00 in assay [2] and 7.72 in assay [3]. It took a dose of 0.46 mg/kg to reach the 50% effect level in assay [6] (ED50).

`Oc1ccc(C2(O)CCN(CC(O)CCc3ccccc3)CC2)cc1` (stereo not drawn): in assay [4], the IC50 worked out at 14 µM. Moreover, the pIC50 in assay [5] is 3.98; in assay [1] it was under 4.00; in assay [3], 7.59. The molecule also registered a median effective dose (ED50) in assay [6] of 5.7 mg/kg.

As to `c1ccc(CCCCN2CCC(c3ccccc3)CC2)cc1`, the pIC50 was under 4.00 in assay [1], under 4.00 in assay [2] and 5.66 in assay [3].

Consider `Oc1ccc(CC2CCN(CCC#Cc3ccccc3)CC2)cc1`, for which the negative-log IC50 (pIC50) was under 4.00 in assay [1], under 4.00 in assay [2] and 6.10 in assay [3].

On to `Oc1ccc(CC2CCN(CC#Cc3ccccc3)CC2)cc1`, for which the negative logarithm of the IC50 (pIC50) in assay [1] was under 4.00; in assay [2], under 4.00; in assay [3], 6.74.
